Results published in ChEMBL document CHEMBL1268883, “Plasma-mediated release of morphine from synthesized prodrugs” (Bioorg Med Chem Lett, 2010).

What was measured:
[1] = Induction of morphine release at 37.5 nmol in presence of 25 mg/ml HSA assessed as morphine level after 15 mins by UPLC; conditions: human, 0.25 h
In short: (§1)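 PDB (37.5 nmol initial) incubated at 37 °C in 300 µl total with 150 µl sample: purified human serum BCE (0.5 U/ml) or HSA (25 mg/ml), both equivalent to 50% of serum levels, or 50% human plasma in PBS. Aliquots taken over time, mixed with 2 vol ice-cold 10% DMSO in acetonitrile, centrifuged. Supernatant run on UPLC. Morphine quantified from morphine standard curve (1.6–1.75 min peak area).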

[2] = system: Plasma; assay: Induction of morphine release at 37.5 nmol in presence of 50% human plasma after 15 mins by UPLC; format: cell-free; conditions: 0.25 h; in short: as §1
[3] = Induction of morphine release at 37.5 nmol in presence of 0.5 U/ml butyryl choline esterase assessed as morphine level after 15 mins by UPLC; format: physicochemical; conditions: isolated protein, 0.25 h; in short: as §1
[4] = system: Plasma; assay: Induction of morphine release at 37.5 nmol in presence of rat plasma assessed as morphine level per ml plasma by UPLC; format: cell-free
In short: (§2)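 Rates were taken from the linear 0–15 min time points. The mix held 37.5 nmol PDB initial and 150 µl plasma or enzyme sample (BCE 0.5 U/ml, HSA 25 mg/ml) in 300 µl total at 37 °C. After ANDM deproteinisation, morphine was measured by UPLC. Rates are expressed per ml of plasma or of enzyme sample at its human-plasma level.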

[5] = system: Plasma; assay: Induction of morphine release at 37.5 nmol in presence of human plasma assessed as morphine level per ml plasma by UPLC; format: cell-free; in short: as §2
[6] = Induction of morphine release at 37.5 nmol in presence of 0.5 U/ml butyryl choline esterase assessed as morphine level after 3 to 6 hrs by UPLC; format: physicochemical; conditions: isolated protein; in short: as §1
[7] = Induction of morphine release at 37.5 nmol in presence of HSA assessed as morphine level per mg of protein by UPLC; conditions: human
[8] = system: Plasma; assay: Induction of morphine release at 37.5 nmol in presence of 50% human plasma after 6 hrs by UPLC; format: cell-free; in short: as §1
[9] = Induction of morphine release at 37.5 nmol in presence of butyryl choline esterase assessed as morphine level per mg of protein by UPLC; conditions: isolated protein
[10] = Induction of morphine release at 37.5 nmol in presence of 25 mg/ml HSA assessed as morphine level after 2 to 6 hrs by UPLC; conditions: human; in short: as §1
[11] = Induction of morphine release at 37.5 nmol in presence of guinea pig plasma assessed as morphine level per ml plasma by UPLC; format: cell-free, Cavia porcellus; in short: as §2
[12] = system: Plasma; assay: Induction of morphine release at 37.5 nmol in presence of mouse plasma assessed as morphine level per ml plasma by UPLC; format: cell-free; in short: as §2
[13] = system: SK-N-SH; assay: Induction of morphine release in human SK-N-SH cells assessed as morphine induced inhibition of forskolin-induced cAMP production ny chemiluminescent assay; format: cell-based
In short: (§3)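 PDA (0.8 mM) was preincubated 24 h with PBS or 50% human plasma. SK-N-SH cells were switched to serum-free medium, exposed to the solutions (equivalent to 5 µM prodrug) for 15 min, then given 5 µM forskolin or vehicle for 15 min. Cells were rinsed and lysed, and cAMP was measured by chemiluminescent assay against a cAMP standard curve.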

[14] = Induction of morphine release at 37.5 nmol in presence of 50% human plasma assessed as disappearance of compound peak during 5 to 10 mins at 250 uM; format: cell-free; conditions: read-out: Activity
In short: (§4)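 PDA (250 µM) incubated with 50% plasma in PBS at 37 °C. Aliquots were withdrawn at intervals, quenched with 2 vol ice-cold 10% DMSO/acetonitrile and centrifuged. The supernatant was analysed by UPLC, following the PDA peak (4.3–4.4 min) and the morphine peak. Morphine was calculated from a morphine standard curve.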

[15] = Induction of morphine release at 37.5 nmol in presence of 50% guinea pig plasma assessed as disappearance of compound peak during 5 to 10 mins at 250 uM; format: cell-free, Cavia porcellus; conditions: read-out: Activity; in short: as §4
[16] = Induction of morphine release at 37.5 nmol in presence of 50% rat plasma assessed as disappearance of compound peak during 5 to 10 mins at 250 uM; format: cell-free; conditions: read-out: Activity; in short: as §4
[17] = Induction of morphine release at 37.5 nmol in presence of 50% mouse plasma assessed as disappearance of compound peak during 5 to 10 mins at 250 uM; format: cell-free; conditions: read-out: Activity; in short: as §4
[18] = Induction of morphine release in PBS solution assessed as morphine induced inhibition of forskolin-induced cAMP production ny chemiluminescent assay; format: physicochemical; conditions: buffer; in short: as §3
[19] = Stability in PBS solution up to 24 hrs; format: physicochemical; conditions: buffer
In short: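 PDA incubated in PBS under the plasma-incubation conditions for up to 24 h, then analysed by UPLC.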

`CN1CC[C@]23c4c5ccc(OC(=O)c6ccc(OCC(=O)NCCOCCOCCNC(=O)OC(C)(C)C)cc6)c4O[C@H]2[C@@H](O)C=C[C@H]3[C@H]1C5` gave an Activity [1] of 1%, an Activity [2] of 4% and an Activity [3] of 2.5%. The Activity [4] was 4.2 nmol/min, the Activity [5] was 1.1 nmol/min and the Activity [6] was 4%. It also gave an Activity [7] of 0.3 nmol/min, an Activity [8] of 20% and an Activity [9] of 0.8 nmol/min. For the same compound, the Activity [10] was 2%, the Activity [11] was 2.9 nmol/min and the Activity [12] was 20.9 nmol/min.
With `CN1CC[C@]23c4c5ccc(OC(=O)CCC(=O)OC(C)(C)C)c4O[C@H]2[C@@H](O)C=C[C@H]3[C@H]1C5` the Activity [13] was “Active”, the metabolised at 250 µM [14] was > 90% and the metabolised at 250 µM [15] was > 90%. The metabolised at 250 µM [16] was > 90%, the metabolised at 250 µM [17] was > 90% and the Activity [18] was “Not Active”. For the same compound, the Stability [19] was “Stable”.
